For 16 compounds, EC50 results are on record in BindingDB's records for doi:10.1021/jm020820h (2002).

A word on the EC50: it is the concentration giving half of the maximal effect. Lower therefore signals greater potency.

Assay [1] is described as follows: Effective concentration required to inhibit HIV-1 induced cytopathicity in CEM cell culture by 50%.
A short description of assay [2]: Effective concentration required to inhibit HIV-1 induced cytopathicity in MT-4 cell culture by 50%. For orientation: Damage to the host cells serves as the signal in cytopathic effect assays.
In assay [3] the target is T1, Reverse transcriptase/RNaseH (Human immunodeficiency virus 1, UniProt Q72547). Kind of assay: Effective concentration required to inhibit HIV-1 induced cytopathicity in CEM cell culture by 50%. The method, boiled down:
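CEM cells at 4 × 10⁵/mL infected with HIV-1 or HIV-2 at ~100 CCID₅₀ per mL, mixed 1:1 with compound dilutions. Giant cell formation scored microscopically after 4 days. EC₅₀ is the concentration inhibiting virus-induced cytopathicity by 50%.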

Assay [4] deals with T1, Reverse transcriptase/RNaseH. Kind of assay: Effective concentration required to inhibit HIV-1 induced cytopathicity in MT-4 cell culture by 50%. The essentials: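 MT-4 cells at 3 × 10⁵/mL infected with HIV-1 or HIV-2 at ~100 CCID₅₀ per mL, mixed 1:1 with compound dilutions. Cytopathicity read by trypan blue dye exclusion after 5 days. EC₅₀ is the concentration giving 50% protection against the virus-induced loss of cell viability.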

Bounds are passed on as bounds.

In the case of `Cc1cn(C2OC(CO[Si](C)(C)C(C)(C)C)C3(OS(=O)(=O)C=C3N)C2O[Si](C)(C)C(C)(C)C)c(=O)n(C)c1=O` (configuration not stated), the EC50 in assay [1] was found to be 40 nM.
On to `Cc1cn(C2OC(CO[Si](C)(C)C(C)(C)C)C3(OS(=O)(=O)C(Br)=C3N)C2O[Si](C)(C)C(C)(C)C)c(=O)[nH]c1=O` (configuration not stated), for which the EC50 in assay [1] is 850 nM; in assay [2], 930 nM.
Consider `CC=C1C(=N)C2(OS1(=O)=O)C(CO[Si](C)(C)C(C)(C)C)OC(n1cc(C)c(=O)[nH]c1=O)C2O[Si](C)(C)C(C)(C)C` (configuration not stated), for which the EC50 turned out to be 4000 nM in assay [3] and 3200 nM in assay [4].
Turning to `CC=C1C(=N)C2(OS1(=O)=O)C(CO)OC(n1cc(C)c(=O)[nH]c1=O)C2O[Si](C)(C)C(C)(C)C` (configuration not stated), the values for the EC50 in assay [3] and in assay [4] were 15000 nM and 23000 nM, respectively.
In the same order, the values of `COC(=O)CC=C1C(=N)C2(OS1(=O)=O)C(CO[Si](C)(C)C(C)(C)C)OC(n1cc(C)c(=O)[nH]c1=O)C2O[Si](C)(C)C(C)(C)C` (configuration not stated) are 3000 nM and 3700 nM.
The matching figures for `Cc1cn(C2OC(CO[Si](C)(C)C(C)(C)C)C3(OS(=O)(=O)C(=CCCO)C3=N)C2O[Si](C)(C)C(C)(C)C)c(=O)n(C)c1=O` (configuration not stated): 2800 nM and 5900 nM.
Consider `CC1=C(N)C2(OS1(=O)=O)C(CO[Si](C)(C)C(C)(C)C)OC(n1cc(C)c(=O)n(C)c1=O)C2O[Si](C)(C)C(C)(C)C` (configuration not stated), for which the half-maximal effective concentration (EC50) in assay [1] amounted to 2200 nM; in assay [2], 250 nM.
Regarding `Cc1cn(C2OC(CO[Si](C)(C)C(C)(C)C)C3(OS(=O)(=O)C(c4ccsc4)=C3N)C2O[Si](C)(C)C(C)(C)C)c(=O)n(C)c1=O` (configuration not stated), in assay [2], the EC50 is 2300 nM.
On the same count and under the same terms, the figure for `Cc1cn(C2OC(CO[Si](C)(C)C(C)(C)C)C3(OS(=O)(=O)C(I)=C3N)C2O[Si](C)(C)C(C)(C)C)c(=O)n(C)c1=O` (configuration not stated) is 110 nM; for `Cc1cn(C2OC(CO[Si](C)(C)C(C)(C)C)C3(OS(=O)(=O)C(c4ccccc4)=C3N)C2O[Si](C)(C)C(C)(C)C)c(=O)n(C)c1=O` (configuration not stated) it is 1700 nM.
Turning to `CCOC(=O)CC=C1C(=N)C2(OS1(=O)=O)C(CO[Si](C)(C)C(C)(C)C)OC(n1cc(C)c(=O)[nH]c1=O)C2O[Si](C)(C)C(C)(C)C` (configuration not stated), the EC50 in assay [3] was 3500 nM; in assay [4], 10000 nM.
As to `Cc1cn(C2OC(CO[Si](C)(C)C(C)(C)C)C3(OS(=O)(=O)C(c4ccccc4)=C3N)C2O[Si](C)(C)C(C)(C)C)c(=O)[nH]c1=O` (configuration not stated), the EC50 amounted to 2500 nM in assay [1] and 6700 nM in assay [2].
On to `COC(=O)CC=C1C(=N)C2(OS1(=O)=O)C(CO[Si](C)(C)C(C)(C)C)OC(n1cc(C)c(=O)n(C)c1=O)C2O[Si](C)(C)C(C)(C)C` (configuration not stated), for which the EC50 in assay [3] turned out to be 980 nM; in assay [4] it was 2900 nM.
Turning to `CNC1=C(C)S(=O)(=O)OC12C(CO[Si](C)(C)C(C)(C)C)OC(n1cc(C)c(=O)n(C)c1=O)C2O[Si](C)(C)C(C)(C)C` (configuration not stated), the 50% effective concentration (EC50) in assay [1] is greater than 100000 nM; in assay [2], greater than 250000 nM.
For the compound `Cc1cn([C@@H]2O[C@H](CO[Si](C)(C)C(C)(C)C)[C@@]3(OS(=O)(=O)C(=CCCO)C3=N)[C@H]2O[Si](C)(C)C(C)(C)C)c(=O)[nH]c1=O` [1-[(5R,6R,8R,9R)-4-amino-9-(tert-butyl-dimethyl-silanyloxy)-6-(tert-butyl-dimethyl-silanyloxymethyl)-3-(3-hydroxy-propenyl)-2,2-dioxo-1,7-dioxa-2lambda*6*-thia-spiro[4.4]non-3-en-8-yl]-5-methyl-1H-pyrimidine-2,4-dione], a half-maximal effect in assay [4] (EC50) was put at 6600 nM.
For the compound `Cc1cn([C@@H]2O[C@H](CO[Si](C)(C)C(C)(C)C)[C@@]3(OS(=O)(=O)C(I)=C3N)[C@H]2O[Si](C)(C)C(C)(C)C)c(=O)[nH]c1=O` [1-[(5R,6R,8R,9R)-4-amino-9-(tert-butyl-dimethyl-silanyloxy)-6-(tert-butyl-dimethyl-silanyloxymethyl)-3-iodo-2,2-dioxo-1,7-dioxa-2lambda*6*-thia-spiro[4.4]non-3-en-8-yl]-5-methyl-1H-pyrimidine-2,4-dione], the EC50 in assay [1] was found to be 60 nM; in assay [2], 120 nM.
